According to ChEMBL document CHEMBL2203173 (J Med Chem, 2012):

Tests used:
Mus musculus [1] = experiment: Toxicity in BALB/c nu/nu mouse xenografted with human DMS53 cells assessed as change in brain histology at 8 mg/kg, iv administered for 5 days a week measured after 21 days by hematoxylin and eosin staining method; type: organism-based, DMS-53; set-up: dose 8 mg/kg, route intravenous; details: in vivo, 504 h
In short: (§1)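 DMS-53 xenografts in nude mice; dosing started at 100 mm3 tumor volume. Agents given iv via tail vein, 5 days/week for 21 days, vehicle 30% propylene glycol/saline, vehicle-treated controls. Mice sacrificed day 21. Body and organ weights and hematological indices recorded. Spleen, kidney, liver, heart, lungs and brain were stained with H&E, Perls' and Gomori Trichrome and read by an independent veterinary pathologist.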

Mus musculus [2] = experiment: Toxicity in BALB/c nu/nu mouse xenografted with human DMS53 cells assessed as change in lungs histology at 8 mg/kg, iv administered for 5 days a week measured after 21 days by hematoxylin and eosin staining method; type: organism-based, DMS-53; set-up: dose 8 mg/kg, route intravenous; details: in vivo, 504 h
In short: (§2)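 Nude mice with DMS-53 xenografts dosed by tail-vein iv injection in 30% propylene glycol/saline, starting at 100 mm3 tumour volume, 5 days/week for 21 days. Spleen, kidney, liver, heart, lungs and brain were stained with H&E, Perls' (Fe loading) and Gomori Trichrome (fibrosis) by standard methods, and an independent veterinary pathologist examined them.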

Mus musculus [3] = experiment: Toxicity in BALB/c nu/nu mouse xenografted with human DMS53 cells assessed as change in platelet count at 8 mg/kg, iv administered for 5 days a week measured after 21 days; type: organism-based, DMS-53; set-up: dose 8 mg/kg, route intravenous; details: in vivo, 504 h
In short: (§3)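 Nude mice carrying DMS-53 xenografts (treatment from 100 mm3) received iv tail-vein doses in 30% propylene glycol/saline, 5 days/week for 21 days. Hematological indices (RBC, hemoglobin, hematocrit, reticulocytes, WBC, platelets) were then compared with vehicle controls.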

Mus musculus [4] = experiment: Toxicity in BALB/c nu/nu mouse xenografted with human DMS53 cells assessed as change in body weight at 8 mg/kg, iv administered for 5 days a week measured after 21 days; type: organism-based, DMS-53; set-up: dose 8 mg/kg, route intravenous; details: in vivo, 504 h; in short: as §1
Mus musculus [5] = experiment: Toxicity in BALB/c nu/nu mouse xenografted with human DMS53 cells assessed as change in hematocrit level at 20 mg/kg, po administered for 3 times a week measured after 20 days; type: organism-based, DMS-53; set-up: dose 20 mg/kg, route oral; details: in vivo, 480 h
In short: (§4)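 Nude mice bearing DMS-53 xenografts gavaged 3 times/week for 20 days, vehicle 30% propylene glycol/saline, vehicle controls, n = 6-11 mice/condition. Sacrifice on day 20. Organ weights and hematological indices recorded. Spleen, kidney, liver, heart, lungs and brain examined histologically, hearts stained with Gomori Trichrome for fibrosis.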

Mus musculus [6] = experiment: Toxicity in BALB/c nu/nu mouse xenografted with human DMS53 cells assessed as change in RBC count at 4 mg/kg, iv administered for 5 days a week measured after 21 days; type: organism-based, DMS-53; set-up: dose 4 mg/kg, route intravenous; details: in vivo, 504 h
Mus musculus [7] = experiment: Toxicity in BALB/c nu/nu mouse xenografted with human DMS53 cells assessed as change in heart weight at 20 mg/kg, po administered for 3 times a week measured after 20 days; type: organism-based, DMS-53; set-up: dose 20 mg/kg, route oral; details: in vivo, 480 h; in short: as §4
Mus musculus [8] = experiment: Toxicity in BALB/c nu/nu mouse xenografted with human DMS53 cells assessed as change in spleen weight at 20 mg/kg, po administered for 3 times a week measured after 20 days; type: organism-based, DMS-53; set-up: dose 20 mg/kg, route oral; details: in vivo, 480 h
In short: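 DMS-53 xenograft nude mice were gavaged 3 times/week in 30% propylene glycol/saline vehicle for 20 days and then sacrificed. Organ weights and histology of spleen, kidney, liver, heart, lungs and brain were compared with vehicle controls. n = 6-11 mice/condition.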

Mus musculus [9] = experiment: Toxicity in BALB/c nu/nu mouse xenografted with human DMS53 cells assessed as change in hemoglobin level at 8 mg/kg, iv administered for 5 days a week measured after 21 days; type: organism-based, DMS-53; set-up: dose 8 mg/kg, route intravenous; details: in vivo, 504 h; in short: as §1
Mus musculus [10] = experiment: Toxicity in BALB/c nu/nu mouse xenografted with human DMS53 cells assessed as change in hemoglobin level at 20 mg/kg, po administered for 3 times a week measured after 20 days; type: organism-based, DMS-53; set-up: dose 20 mg/kg, route oral; details: in vivo, 480 h; in short: as §4
Mus musculus [11] = experiment: Toxicity in BALB/c nu/nu mouse xenografted with human DMS53 cells assessed as cardiac fibrosis at 4 mg/kg, iv administered for 5 days a week measured after 21 days by […]; type: organism-based, Heart, DMS-53; set-up: dose 4 mg/kg, route intravenous; details: in vivo, 504 h
In short: (§5)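 DMS-53 xenograft nude mice given agents iv by tail vein 5 days/week in 30% propylene glycol/saline for 21 days. At sacrifice, heart sections were stained with Gomori Trichrome to detect fibrosis. Spleen, kidney, liver, heart, lungs and brain were also stained with H&E and Perls' and examined by an independent veterinary pathologist.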

Mus musculus [12] = experiment: Toxicity in BALB/c nu/nu mouse xenografted with human DMS53 cells assessed as vacuolation at 6 mg/kg, iv administered for 5 days a week measured after 21 days by hematoxylin and eosin staining method; type: organism-based, DMS-53; set-up: dose 6 mg/kg, route intravenous; details: in vivo, 504 h; in short: as §2
Mus musculus [13] = experiment: Cardiotoxicity in BALB/c nu/nu mouse xenografted with human DMS53 cells at 3 mg/kg, iv administered for 5 days a week measured after 21 days; type: toxicity, organism-based, DMS-53; set-up: dose 3 mg/kg, route intravenous; details: in vivo, 504 h; in short: as §5
Mus musculus [14] = experiment: Toxicity in BALB/c nu/nu mouse xenografted with human DMS53 cells assessed as hepatocellular necrosis at 0.75 mg/kg, iv administered for 5 days a week measured after 21 days by hematoxylin and eosin staining method; type: organism-based, DMS-53; set-up: dose 0.75 mg/kg, route intravenous; details: in vivo, 504 h; in short: as §2
Mus musculus [15] = experiment: Toxicity in BALB/c nu/nu mouse xenografted with human DMS53 cells assessed as change in RBC count at 6 mg/kg, iv administered for 5 days a week measured after 21 days; type: organism-based, DMS-53; set-up: dose 6 mg/kg, route intravenous; details: in vivo, 504 h
Mus musculus [16] = experiment: Toxicity in BALB/c nu/nu mouse xenografted with human DMS53 cells assessed as change in hematopoetic cells in splenic red pulp at 6 mg/kg, iv administered for 5 days a week measured after 21 days by hematoxylin and eosin staining method; type: organism-based, DMS-53; set-up: dose 6 mg/kg, route intravenous; details: in vivo, 504 h; in short: as §1
Mus musculus [17] = experiment: Toxicity in BALB/c nu/nu mouse xenografted with human DMS53 cells assessed as change in heart weight at 7.5 mg/kg, po administered for 3 times a week measured after 20 days; type: organism-based, DMS-53; set-up: dose 7.5 mg/kg, route oral; details: in vivo, 480 h; in short: as §4
Mus musculus [18] = experiment: Toxicity in BALB/c nu/nu mouse xenografted with human DMS53 cells assessed as cardiac fibrosis at 3 mg/kg, iv administered for 5 days a week measured after 21 days by […]; type: organism-based, Heart, DMS-53; set-up: dose 3 mg/kg, route intravenous; details: in vivo, 504 h; in short: as §5
Mus musculus [19] = experiment: Toxicity in BALB/c nu/nu mouse xenografted with human DMS53 cells assessed as body weight change at 7.5 mg/kg, po administered for 3 times a week measured after 20 days; details: in vivo, 480 h
Mus musculus [20] = experiment: Toxicity in BALB/c nu/nu mouse xenografted with human DMS53 cells assessed as change in lungs histology at 6 mg/kg, iv administered for 5 days a week measured after 21 days by hematoxylin and eosin staining method; type: organism-based, DMS-53; set-up: dose 6 mg/kg, route intravenous; details: in vivo, 504 h; in short: as §1
Mus musculus [21] = experiment: Toxicity in BALB/c nu/nu mouse xenografted with human DMS53 cells assessed as vacuolation at 3 mg/kg, iv administered for 5 days a week measured after 21 days by hematoxylin and eosin staining method; type: organism-based, DMS-53; set-up: dose 3 mg/kg, route intravenous; details: in vivo, 504 h; in short: as §2
Mus musculus [22] = experiment: Toxicity in BALB/c nu/nu mouse xenografted with human DMS53 cells assessed as hepatocellular necrosis at 3 mg/kg, iv administered for 5 days a week measured after 21 days by hematoxylin and eosin staining method; type: organism-based, DMS-53; set-up: dose 3 mg/kg, route intravenous; details: in vivo, 504 h; in short: as §2
Mus musculus [23] = experiment: Toxicity in BALB/c nu/nu mouse xenografted with human DMS53 cells assessed as change in reticulocyte count at 6 mg/kg, iv administered for 5 days a week measured after 21 days; type: organism-based, DMS-53; set-up: dose 6 mg/kg, route intravenous; details: in vivo, 504 h; in short: as §3
Mus musculus [24] = experiment: Toxicity in BALB/c nu/nu mouse xenografted with human DMS53 cells assessed as change in hemoglobin level at 3 mg/kg, iv administered for 5 days a week measured after 21 days; type: organism-based, DMS-53; set-up: dose 3 mg/kg, route intravenous; details: in vivo, 504 h; in short: as §1

CN(C(=S)NN=C(c1ccccn1)c1ccccn1)C1CCCCC1.Cl
Activity (Mus musculus [1]): Non-toxic
Activity (Mus musculus [2]): Non-toxic
Activity (Mus musculus [3]): Non-toxic
Activity (Mus musculus [4]): Non-toxic
Activity (Mus musculus [5]): Non-toxic
Activity (Mus musculus [6]): Non-toxic
Activity (Mus musculus [7]): Non-toxic
Activity (Mus musculus [8]): Non-toxic
Activity (Mus musculus [9]): Toxic
Activity (Mus musculus [10]): Non-toxic
Activity (Mus musculus [11]): Non-toxic

CCN(C)C(=S)NN=C(c1ccccn1)c1ccccn1.Cl
Activity (Mus musculus [12]): Toxic
Activity (Mus musculus [13]): Non-toxic
Activity (Mus musculus [14]): Non-toxic
Activity (Mus musculus [15]): Non-toxic
Activity (Mus musculus [16]): Non-toxic
Activity (Mus musculus [17]): Non-toxic
Activity (Mus musculus [18]): Non-toxic
Activity (Mus musculus [19]): Non-toxic
Activity (Mus musculus [20]): Non-toxic
Activity (Mus musculus [21]): Non-toxic
Activity (Mus musculus [22]): Non-toxic
Activity (Mus musculus [23]): Toxic
Activity (Mus musculus [24]): Non-toxic
